# Source: PubChem BioAssay (several laboratories)
# Sampled rows, rich in hits. Any-hit rate of the full collection: about 1.6%.
# MT1-MMP act inh – blocks activation of human MT1-MMP | P50281 | HT1080 RFP-PRO-GFP cells, GFP/RFP ratio fluorescence, overnight; percent of plate control window, DMSO zero | GFP/RFP ratio change, % at 20 µM | hit rate 0.061% among 360,000;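 active = GFP/RFP ratio change of at least 30% with cell ATP level not reduced by more than half and red fluorescence within 50% of control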
#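 Assay system: HT1080 RFP-PRO-GFP cells. Benchmarks: DMSO vehicle wells and RFP-L50D-GFP reporter cell wells. Times: overnight cell settling, then overnight compound exposure, 37 °C, 5% CO2. Compound: 20 µM single dose, 1% DMSO. Read-out basis: GFP/RFP fluorescence ratio.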
# MsrA inhibitor – bovine MsrA inhibition | hit rate 0.75% among 360,000 | AID 651718 | inhibition, % at 15.5 µM | purified bovine MsrA, absorbance read-out
# p-CIP stab down – compounds decreasing mouse p/CIP protein stability. Q05BA5. decrease of EGFP signal, % at 10 µM. F442A p/CIP-EGFP cells, EGFP fluorescence, 16 h. hit rate 0.01% among 290,000;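 active = EGFP signal decrease of at least 30% at 10 µM or well 3 SD below plate mean, unless failing retest; inactive = the rest, including hits failing retest or dose response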
# Target sequence (Q05BA5 1-1403): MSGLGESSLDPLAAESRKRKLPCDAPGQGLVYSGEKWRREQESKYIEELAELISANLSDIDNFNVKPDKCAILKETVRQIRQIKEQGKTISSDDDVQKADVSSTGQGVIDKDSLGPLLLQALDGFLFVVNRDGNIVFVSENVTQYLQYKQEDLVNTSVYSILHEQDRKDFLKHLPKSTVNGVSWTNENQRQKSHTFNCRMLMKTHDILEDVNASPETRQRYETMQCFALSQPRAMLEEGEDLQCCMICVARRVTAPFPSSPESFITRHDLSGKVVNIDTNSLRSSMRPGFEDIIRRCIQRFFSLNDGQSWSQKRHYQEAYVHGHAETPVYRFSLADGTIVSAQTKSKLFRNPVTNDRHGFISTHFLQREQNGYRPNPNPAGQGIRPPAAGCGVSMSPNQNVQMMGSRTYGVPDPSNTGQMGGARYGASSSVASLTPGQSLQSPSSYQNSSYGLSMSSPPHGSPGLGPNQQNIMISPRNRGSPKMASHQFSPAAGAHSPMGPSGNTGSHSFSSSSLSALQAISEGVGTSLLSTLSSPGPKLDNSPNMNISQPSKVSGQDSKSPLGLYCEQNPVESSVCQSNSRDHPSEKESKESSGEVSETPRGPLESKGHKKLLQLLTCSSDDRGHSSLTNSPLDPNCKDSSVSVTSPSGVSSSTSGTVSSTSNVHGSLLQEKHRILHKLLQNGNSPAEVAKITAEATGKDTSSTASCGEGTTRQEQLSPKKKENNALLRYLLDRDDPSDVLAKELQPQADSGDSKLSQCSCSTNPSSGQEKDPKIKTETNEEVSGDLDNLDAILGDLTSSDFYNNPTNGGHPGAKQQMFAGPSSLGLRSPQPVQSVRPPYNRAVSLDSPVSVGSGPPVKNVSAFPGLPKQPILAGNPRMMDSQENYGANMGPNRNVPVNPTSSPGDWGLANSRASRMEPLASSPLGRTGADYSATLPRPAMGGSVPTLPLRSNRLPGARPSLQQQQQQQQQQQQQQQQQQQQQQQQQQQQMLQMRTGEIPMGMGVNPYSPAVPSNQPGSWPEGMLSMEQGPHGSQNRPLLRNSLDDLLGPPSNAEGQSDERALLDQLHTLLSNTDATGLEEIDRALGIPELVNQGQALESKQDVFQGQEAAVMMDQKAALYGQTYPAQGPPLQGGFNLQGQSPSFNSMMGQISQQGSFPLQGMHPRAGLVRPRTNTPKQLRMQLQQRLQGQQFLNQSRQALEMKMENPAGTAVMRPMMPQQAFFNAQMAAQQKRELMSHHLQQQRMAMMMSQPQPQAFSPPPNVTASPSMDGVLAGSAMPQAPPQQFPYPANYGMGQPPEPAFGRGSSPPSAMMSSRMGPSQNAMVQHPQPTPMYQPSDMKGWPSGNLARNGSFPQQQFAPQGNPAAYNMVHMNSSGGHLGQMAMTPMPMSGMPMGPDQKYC
# MsrA act – activators of bovine methionine sulfoxide reductase A; purified bovine MsrA, absorbance read-out; activation, % at 10.6 µM; hit rate 0.3% among 360,000; in the data active = activation above about 7.5%
# SKN-1 block – inhibitors of C. elegans SKN-1. AID 624304. inhibition, % at 21.8 µM. hit rate 0.49% among 360,000. C. elegans VP596 Pgst-4::GFP/RFP ratio, acrylamide-induced, 24 h;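 active = interference check ratio from 0.5 to 1.5 plus GFP to RFP signal ratio inhibition reaching or exceeding a fixed threshold, cut at about 30% in these data, passing the limit was not always enough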
# MsrA conf – bovine MsrA inhibition, confirmed; inhibition, % at 15.5 µM; hit rate 41% among 2,300; purified bovine MsrA, absorbance read-out; shares compounds with MsrA inhibitor; AID 651822;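 note: coupled to thioredoxin reductase with NADPH and selenocystamine and DMSO as substrate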
# Numbers stand for hits; - = inactive; . = no result given; ! = not active in a repeat. Cut-off read from the data, not from the text of the source, unless noted: active = inhibition above about 4.5%; inactive = the rest.
SMILES,MT1-MMP act inh,MsrA inhibitor,p-CIP stab down,MsrA act,SKN-1 block,MsrA conf
CCOC(=O)c1sc(NC(=O)C2=COCCO2)c(C#N)c1C,-,5.8,.,-,-,-
COCC(C)NC(=O)CCSc1nc(-c2ccc(OC)cc2)cc(C(F)(F)F)n1 (stereo not drawn),-,5.0,-,-,-,-
O=C(CN(Cc1ccco1)C(=O)CNS(=O)(=O)c1ccc(Cl)cc1)NCC1CCCO1 (stereo not drawn),-,-,-,-,-,.
Cc1cc(NS(=O)(=O)c2ccc(NC(=O)c3cnc4scc(C)n4c3=O)cc2)nc(C)n1,-,6.8,-,-,-,-
CCOC(=O)C1=C(C(=O)OCC)C2N(Cc3ccc(C#N)cc3)c3ccccc3[C@@]23C[C@@H](C(=O)OC)N(S(=O)(=O)c2cccs2)C3=N1 (stereo partly drawn),.,-,.,.,.,.
Cc1cc(N2CCOCC2)ccc1/C=C1\NC(=O)N(CC(=O)Nc2ccc(F)cc2)C1=O,-,5.6,-,-,-,-
Cc1csc2ncc(C(=O)N3c4ccccc4CC3C)c(=O)n12 (stereo not drawn),-,6.4,-,-,-,-
CCc1c(C)nc2ncnn2c1Nc1ccc(C(C)=O)cc1,-,5.3,-,-,-,-
CCS(=O)(=O)Nc1ccc(C2=NN(C(=O)c3ccco3)C(c3ccco3)C2)cc1 (stereo not drawn),-,5.1,.,-,-,-
CO/N=C/C(C#N)=C/c1ccc(OC)c(OC)c1,-,5.1,-,-,-,-
CC(=O)n1cc([C@H]2C=C(C(=O)NCc3ccccc3)O[C@@H](OCCCCO)C2)c2ccccc21,-,-,-,-,-,.
O=c1nc(N2CCOCC2)nc(N/N=C/c2ccc3c(c2)OCO3)[nH]1,-,5.5,-,-,-,-
O=C(O)CCCCN1C(=O)C=CC1=O,.,-,.,.,.,.
COc1cc(/C=N/Nc2nc3ccccc3[nH]2)ccc1O,-,4.9,-,-,-,-
O=c1cc(-c2ccc(O)cc2)oc2c(C3O[C@H](CO)[C@@H](O)[C@H](O)[C@H]3O)c(O)cc(O)c12 (stereo partly drawn),-,-,.,-,-,.
CCOc1ccc2[nH]c(C(=O)N/N=C/c3cc(OC)c(OC)c(OC)c3)cc2c1,-,5.4,-,-,-,4.8
Cc1nnc(-c2cccc(Br)c2)c2cn(-c3ccccc3)nc12,-,-,-,-,-,.
CC(/C=C/c1ccc2c(c1)OCO2)=N\NC(=O)C(O)c1ccccc1 (stereo not drawn),-,4.9,-,-,-,5.0
COc1ccc(CCn2cnn3c(=O)c4ccccc4nc3c2=O)cc1OC,.,-,.,.,.,.
CS(=O)(=O)N1CCN(c2ccc([N+](=O)[O-])c(NCc3cccnc3)c2)CC1,-,5.6,-,-,-,-
O=C1C(N2CCOCC2)=C(n2nnc3ccccc32)C(=O)c2ccccc21,-,71,-,-,-,69
Clc1cc(Br)ccc1OCCN1CCOCC1,-,-,-,-,-,.
Cc1cc(C)n(C(=O)c2cc3sccc3[nH]2)n1,-,4.7,-,-,-,-
COC(=O)COc1ccc(/C=C2/NC(=O)N(CC(=O)OC)C2=O)cc1,-,5.5,-,-,-,5.4
Oc1cccc(N2CCN(c3cccc(O)c3)CC2)c1,.,-,.,.,.,.
SMILES,MT1-MMP act inh,MsrA inhibitor,p-CIP stab down,MsrA act,SKN-1 block,MsrA conf
Cc1ccc(Nc2n[nH]c(C)c2[N+](=O)[O-])c(C)c1,-,10.4,-,-,-,9.1
CCOC(=O)C1=CCN(S(=O)(=O)c2cccc(Cl)c2)C1c1ccc(Cl)cc1 (stereo not drawn),.,-,.,.,.,.
CCOC(=O)c1sc(NC(=O)CN2C(=O)C3CC=CCC3C2=O)nc1C (stereo not drawn),-,-,.,-,-,.
O=C(N/N=C/c1sc(N2CCOCC2)nc1-c1ccccc1)c1ccccc1O,-,6.5,-,-,-,5.1
C[C@H](CO)N1C[C@H](C)[C@@H](CN(C)C(=O)c2ccncc2)OCc2cn(nn2)CCCC1=O,.,-,.,.,.,.
Cc1cc(=O)n(CCO)c(O)c1C#N,-,-,-,-,-,.
Nc1ccc(C(=O)N/N=C/c2sc(N3CCOCC3)nc2-c2ccccc2)cc1,-,7.4,-,-,-,-
O=C(O)CSc1cc(NS(=O)(=O)c2ccc(Br)cc2)c2ccccc2c1O,-,4.9,-,9.3,-,-
CNc1oc(-c2ccc(Cl)cc2)nc1C#N,-,4.8,-,-,-,-
COc1ccc(/C=C(/NC(=O)c2ccccc2)C(=O)N/N=C/c2cccs2)cc1OC,-,4.8,-,-,-,6.0
C[C@H](CO)N1C[C@H](C)[C@@H](CN(C)C(=O)NC2CCCCC2)OCc2cn(nn2)CCCC1=O,.,-,.,.,.,.
OCC1OC(C(N=Nc2ccccc2)=NNc2ccccc2)C(O)C1O (stereo not drawn),.,-,.,.,.,.
COC(=O)[C@]12C[C@H](CC(=O)N3CCSCC3)C(=O)N(Cc3ccccc3)C1=C[C@H](C(C)C)O[C@@H]2C1CC1,.,-,.,.,.,.
CC1(C)Cc2c(sc(NC(=S)NC(=O)c3ccccc3)c2C(=O)O)CO1,-,-,-,-,-,.
Cc1c(N=C/C=C2/N(C)c3ccccc3C2(C)C)c(=O)n(-c2ccccc2)n1C,-,5.7!,-,-,39!,-
C=CCCC1CN(Cc2ccc(OC)cc2)S(=O)(=O)c2c(cccc2N2CCCCC2)O1 (stereo not drawn),.,-,.,.,.,.
c1ccc(N=Nc2cn[nH]c2-c2ccco2)cc1,-,6.9,-,-,-,-
O=C(N/N=C/c1ccc([N+](=O)[O-])o1)c1cc(-c2ccncc2)nc2ccccc12,-,6.1,-,-,-,-
COc1ccc(/C=C(/NC(=O)c2ccccc2)C(=O)N/N=C/c2ccc3c(c2)OCO3)cc1OC,-,6.4,-,-,-,5.1
CC(=O)C1=C(C)N(Cc2ccc(F)cc2)C(=S)NC1c1ccccc1 (stereo not drawn),.,-,.,.,.,.
COc1cc(/C=N/NC(=O)c2cc3ccccc3[nH]2)ccc1O,-,8.4,-,-,-,5.9
CN1/C(=C\C=N\NC(=O)c2cccnc2)C(C)(C)c2ccccc21,-,-,-,-,-,.
O=C1C(=O)N(CCCN2CCOCC2)C(c2ccc([N+](=O)[O-])cc2)/C1=C(/O)c1ccc2c(c1)OCO2 (stereo not drawn),-,5.7,-,-,-,-
O=C(N[C@@H](Cc1cccnc1)C(=O)N1CCC[C@H]1C(=O)NC1CCCC1)c1cccs1,.,-,.,.,.,.
CCc1cc2c(nc1CC)CCCN2S(=O)(=O)c1ccc(C)cc1,.,-,.,.,.,.
SMILES,MT1-MMP act inh,MsrA inhibitor,p-CIP stab down,MsrA act,SKN-1 block,MsrA conf
C=CC(=O)NC1CCCCN(C)C1=O (stereo not drawn),.,-,.,.,.,.
Cn1c(=NC(=O)c2ccco2)sc2ccccc21,-,7.5,-,-,-,5.6
COCc1cc(N2CCN(C(=O)OC(C)(C)C)C[C@H]2C)ccc1Br,.,-,.,.,.,.
CC(NC(=O)c1c(N)[nH]c(C(=O)c2ccc(Cl)cc2)c1-c1ccc(Br)cc1)c1cccc2ccccc12 (stereo not drawn),.,-,.,.,.,.
COc1cc(/C=N/NC(=O)c2cccnc2)cc(Br)c1O,-,4.7,-,-,-,-
CSc1nc2[nH]c3c(c2c2nnnn12)CCCC3,-,12,-,-,-,10
